This is a sample that favours compounds with a hit; in the whole collection about 4.3% have one here.
CAL PDZ FP-1 – inhibitors of human CAL PDZ peptide binding. 330,000 compounds, 0.02% hits. Q9HD26. AID 504414. purified CAL PDZ, TMR-peptide fluorescence polarization, 1 h. inhibition, % at 20 µM;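 active = highest replicate inhibition of at least 40%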;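 also: plate controls were DMSO neutral control wells for no effect and unlabeled competitor peptide control wells for full effect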
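System: tagged CAL PDZ domain. Schedule: 1 h room-temperature incubation prior to read. Signal: fluorescence polarization (mP). Measure: percent inhibition from loss of millipolarization.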
DYRK1A inh – blocks rat Dyrk1A kinase activity. 310,000 compounds, 0.43% hits. AID 504441. inhibition, % at 12.5 µM. Q63470. ADP-Glo luminescence, NFATc1 peptide; in the data active = inhibition above about 50%;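 also: plate controls were vehicle with enzyme for no effect and no enzyme for full effect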
CAL PDZ FP-2 – CAL PDZ (human) peptide binding inhibition; AID 602252; 300,000 compounds, 0.92% hits; purified CAL PDZ, TMR-peptide fluorescence polarization, 1 h; inhibition, % at 24.9 µM; Q9HD26;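 active = mean inhibition of at least 30% with at least half of replicates also reaching 30%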;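 also: 0% = DMSO neutral control and 100% = excess unlabeled competitor peptide PRC23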
ALR H2O2 inh – blocks human ALR sulfhydryl oxidase activity; P55789; purified ALR, DTT oxidation, H2O2 HRP-luminol luminescence; inhibition, % (no concentration beside the values); 290,000 compounds, 3.8% hits;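 active = mean replicate inhibition above about 79%, with every replicate also reaching it, limit read from the data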
Target sequence (P55789 whole entry, looked up): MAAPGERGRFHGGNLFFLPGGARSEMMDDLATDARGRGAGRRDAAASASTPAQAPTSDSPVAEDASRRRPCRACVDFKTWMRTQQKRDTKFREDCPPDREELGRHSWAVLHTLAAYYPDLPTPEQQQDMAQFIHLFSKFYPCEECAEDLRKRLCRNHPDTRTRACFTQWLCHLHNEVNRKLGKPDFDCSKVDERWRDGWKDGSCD
Rtt109 HAT inh – blocks Candida albicans Rtt109/Vps75 acetyltransferase activity | 330,000 compounds, 0.16% hits | purified Rtt109/Vps75, ThioGlo CoA-SH fluorescence, 4 h | inhibition, % at 34.9 µM;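 active = inhibition of at least 50% in every replicate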
Target sequence (Q5AAJ8 whole entry, looked up): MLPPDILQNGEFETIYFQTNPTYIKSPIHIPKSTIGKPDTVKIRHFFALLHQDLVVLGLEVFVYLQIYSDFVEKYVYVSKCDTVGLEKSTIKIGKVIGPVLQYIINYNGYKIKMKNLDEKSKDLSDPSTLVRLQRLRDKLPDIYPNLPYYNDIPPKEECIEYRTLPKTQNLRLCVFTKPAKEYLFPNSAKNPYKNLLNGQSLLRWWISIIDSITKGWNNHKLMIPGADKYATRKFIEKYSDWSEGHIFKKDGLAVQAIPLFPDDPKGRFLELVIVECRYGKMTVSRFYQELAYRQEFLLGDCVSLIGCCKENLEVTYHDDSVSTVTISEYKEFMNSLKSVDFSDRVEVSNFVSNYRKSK
Starred values were filed as active, the others as inactive.

How did Oc1ccc(C[C@H]2CNC(=S)N2CC2CCCN2C[C@H](Cc2ccc(O)cc2)N2C[C@H](Cc3ccccc3)N(CCc3ccccc3)C2=S)cc1 (some centres undefined) do in these assays?
CAL PDZ FP-1: 1; CAL PDZ FP-2: -4; Rtt109 HAT inh: 11

What do the screens show for `Cc1noc(C)c1COc1ccc(CC(=O)NCCc2ccccc2)cc1`?
CAL PDZ FP-1: 0; DYRK1A inh: -1; CAL PDZ FP-2: 108*; ALR H2O2 inh: -3; Rtt109 HAT inh: -10

What do the screens show for `COc1cccc(/C=C/C(=O)Nc2ccccc2N2CCOCC2)c1`?
CAL PDZ FP-1: -2; CAL PDZ FP-2: -6; ALR H2O2 inh: 7; Rtt109 HAT inh: -7

How did CC(=O)Nc1ccc(NS(=O)(=O)c2ccccc2)cc1 do in these assays?
CAL PDZ FP-1: 0; DYRK1A inh: 1; ALR H2O2 inh: -8; Rtt109 HAT inh: -3

How did Cc1sc2nc3c4ccccc4c(NCc4ccco4)nn3c(=O)c2c1C do in these assays?
CAL PDZ FP-1: 0; DYRK1A inh: 3; CAL PDZ FP-2: -4; ALR H2O2 inh: 98*; Rtt109 HAT inh: -2

How did COc1ccc(CNc2ccc(N3CCOCC3)cc2)cc1 do in these assays?
CAL PDZ FP-1: -1; DYRK1A inh: 12; CAL PDZ FP-2: -1; ALR H2O2 inh: 99*; Rtt109 HAT inh: -3

Results for COc1ccc(N2CCN(C(CNC(=O)CC(C)(C)C)c3ccc4c(c3)OCO4)CC2)cc1 (centres undefined) ?
CAL PDZ FP-1: 0; DYRK1A inh: 2; CAL PDZ FP-2: -2; ALR H2O2 inh: 82*; Rtt109 HAT inh: 3

How did COc1ccc(N2CCN(C(=O)CCc3c[nH]c4ccccc34)CC2)cc1 do in these assays?
DYRK1A inh: -4; CAL PDZ FP-2: 0; ALR H2O2 inh: 59; Rtt109 HAT inh: -3

Results for Cc1ccc(C(=O)NCC(=O)OCCOc2ccccc2Cl)cc1 ?
CAL PDZ FP-1: -2; DYRK1A inh: 8; CAL PDZ FP-2: 1; ALR H2O2 inh: 1; Rtt109 HAT inh: 56*

How did Clc1c(CSc2nc3ccccc3o2)nc2sccn12 do in these assays?
CAL PDZ FP-1: -2; DYRK1A inh: 4; CAL PDZ FP-2: -9; ALR H2O2 inh: 40; Rtt109 HAT inh: 9

What do the screens show for `Cc1ccc(S(=O)(=O)Nc2ccccc2C(=O)Nc2nc(-c3ccc(F)cc3)cs2)cc1`?
CAL PDZ FP-1: -1; DYRK1A inh: -17; CAL PDZ FP-2: -3; Rtt109 HAT inh: -1

How did COc1ccc(/C=C2/C(=O)C(C)(C(C)C)CCC2C)cc1 (centres undefined) do in these assays?
CAL PDZ FP-1: 0; DYRK1A inh: 37; CAL PDZ FP-2: -7; ALR H2O2 inh: -5; Rtt109 HAT inh: 10

What do the screens show for `CCc1nnc(NC(=O)CSc2nnc(C)c(=O)n2N)s1`?
CAL PDZ FP-1: 0; DYRK1A inh: -2; CAL PDZ FP-2: -1; ALR H2O2 inh: 95*; Rtt109 HAT inh: -10

What do the screens show for `Cn1c(=O)c2[nH]c(CCc3ccncc3)nc2n(C)c1=O`?
CAL PDZ FP-1: -1; CAL PDZ FP-2: 54*; Rtt109 HAT inh: -6

Results for O=C(CSc1n[nH]c(=O)n1C1CC1)NCc1ccccc1Cl ?
CAL PDZ FP-1: 0; DYRK1A inh: 0; ALR H2O2 inh: 1; Rtt109 HAT inh: 15

How did O=C(O)c1ccc(CS(=O)(=O)c2c(Cl)cccc2Cl)o1 do in these assays?
CAL PDZ FP-1: 0; DYRK1A inh: 3; CAL PDZ FP-2: 2; ALR H2O2 inh: 12; Rtt109 HAT inh: 12

How did C=CCn1c(=S)[nH]c2sccc2c1=O do in these assays?
CAL PDZ FP-1: 0; DYRK1A inh: 6; CAL PDZ FP-2: -2; ALR H2O2 inh: 98*; Rtt109 HAT inh: 2

Results for CNC(=O)C1(C(F)(F)F)C/C(=C\CCO)CCCO1 (centres undefined) ?
CAL PDZ FP-1: 0; DYRK1A inh: -1; CAL PDZ FP-2: -2; ALR H2O2 inh: -14; Rtt109 HAT inh: -7

What do the screens show for `Cc1cc(C(=O)NNC(=O)c2ccc(C(F)(F)F)cc2)no1`?
CAL PDZ FP-1: 0; DYRK1A inh: 2; CAL PDZ FP-2: 60*; ALR H2O2 inh: -4; Rtt109 HAT inh: -7

What do the screens show for `CCCCN(C(=O)c1ccc(-c2ccc([N+](=O)[O-])cc2)o1)c1c(N)n(CC(C)C)c(=O)[nH]c1=O`?
CAL PDZ FP-1: 2; DYRK1A inh: 2; CAL PDZ FP-2: -4; ALR H2O2 inh: 1; Rtt109 HAT inh: -3

Results for CCCc1c(O)nc(SCC(=O)N2CCCCC2)[nH]c1=O ?
CAL PDZ FP-1: 0; DYRK1A inh: 5; CAL PDZ FP-2: -2; ALR H2O2 inh: 88*; Rtt109 HAT inh: -2

Results for O=[N+]([O-])c1cccnc1NCc1cccs1 ?
CAL PDZ FP-1: -3; DYRK1A inh: 0; CAL PDZ FP-2: 2; Rtt109 HAT inh: 8

What do the screens show for `c1ccc(-c2noc(CSc3nc4ccccc4o3)n2)cc1`?
CAL PDZ FP-1: -1; DYRK1A inh: -4; CAL PDZ FP-2: -6; ALR H2O2 inh: 86*; Rtt109 HAT inh: -4

Results for Cc1cc(C(=O)N2CCCC(N3CCN(c4ccc(F)cc4)CC3)C2)no1 (centres undefined) ?
CAL PDZ FP-1: -1; DYRK1A inh: -1; CAL PDZ FP-2: -4; ALR H2O2 inh: 54; Rtt109 HAT inh: -2

What do the screens show for `OCC[C@H]1C[C@@H](O)[C@H](O)[C@]2(OCCc3ccccc32)O1`?
CAL PDZ FP-1: -1; DYRK1A inh: 5; CAL PDZ FP-2: 0; Rtt109 HAT inh: 1

How did O=C(NCC1CC1)C1(C(F)(F)F)CC(CCCO)CCCO1 (centres undefined) do in these assays?
CAL PDZ FP-1: 0; DYRK1A inh: 0; CAL PDZ FP-2: -3; ALR H2O2 inh: -1; Rtt109 HAT inh: -8

Results for Cc1ccc2nc(SCC(=O)Nc3cccc(S(=O)(=O)N(C)C)c3)[nH]c2c1 ?
CAL PDZ FP-1: -3; DYRK1A inh: -3; CAL PDZ FP-2: -6; Rtt109 HAT inh: 3

Results for Cc1ccc(-c2nc(NCc3ccco3)n(C(=O)c3ccco3)n2)cc1 ?
CAL PDZ FP-1: -2; DYRK1A inh: -14; CAL PDZ FP-2: 0; Rtt109 HAT inh: -10

Results for CC1(C)CC(=O)C(CC(=O)NC2CCCc3ccccc32)C(=O)C1 (centres undefined) ?
CAL PDZ FP-1: 1; DYRK1A inh: -12; CAL PDZ FP-2: 106*; ALR H2O2 inh: 4; Rtt109 HAT inh: 6

How did Cc1ccc(C(=O)CSc2nc(N)cc(=O)[nH]2)cc1 do in these assays?
CAL PDZ FP-1: -3; DYRK1A inh: 0; CAL PDZ FP-2: -2; ALR H2O2 inh: 99*

What do the screens show for `COc1ccc(NC(=O)Cn2nc(C)c3ccccc3c2=O)cc1`?
CAL PDZ FP-1: 33; DYRK1A inh: 10; CAL PDZ FP-2: 37*; ALR H2O2 inh: -4; Rtt109 HAT inh: 0

What do the screens show for `COC(=O)CC1SC(=O)NC1=Nc1ccc(O)cc1` (centres undefined)?
CAL PDZ FP-1: 0; DYRK1A inh: 16; CAL PDZ FP-2: -3; ALR H2O2 inh: 96*; Rtt109 HAT inh: -3

How did CCn1c(SCc2nc3sc(C(=O)O)c(C)c3c(=O)[nH]2)nc2ccccc21 do in these assays?
CAL PDZ FP-1: -5; DYRK1A inh: 5; CAL PDZ FP-2: -11; ALR H2O2 inh: 98*; Rtt109 HAT inh: -6

Source: PubChem BioAssay
